Data set [1] is described as follows: Dose elevating electroshock induced seizure by 20% in CF1 mice after ip administration. The data set is classed as functional, Mus musculus. In outline:
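In CF1 male mice (ca. 24–34 g), compound was given ip in 0.5% methylcellulose. The current giving hind limb extension in 50% of mice was found by the up-and-down method, with 15–25 mice per group and a vehicle control group run with each experimental group. At least three doses were tested. The dose raising threshold current by 20% was taken from a plot of dose against % threshold increase.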

Data set [2] in a line: Dose protecting 50% of the mice from tonic hind limb extension at the time of […] after ip administration. To be noted: Mus musculus, Hindlimb. The data set is classed as functional. In outline:
(§1)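 Phase II quantification in CF1 male mice (ca. 24–34 g), dosing ip or po in 0.5% methylcellulose suspension. ED50 is protection from tonic hind limb extension in MES. TD50 is rotorod neurotoxicity. Both were read at time of peak effect and derived by Litchfield–Wilcoxon with 95% confidence limits.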

A short description of data set [3]: Dose protecting 50% of the mice from tonic hind limb extension at the time of peak convulsant effect after po administration. The data set is classed as functional. The conditions noted are these: Mus musculus, Hindlimb. In outline: as §1
A short description of data set [4]: Antiepileptic activity in male CF1 mice 30 min after administration measured in subcutaneous pentylenetetrazole (scMet) test at a dose of 300 mg/kg (no. of animals treated /protected); activity value is 0/1. The data set is classed as functional, Mus musculus.
Data set [5] is described as follows: Antiepileptic activity in male CF1 mice 30 min after administration measured in subcutaneous pentylenetetrazole (scMet) test at a dose of 100 mg/kg (no. of animals treated /protected) activity value is 0/1. The format is functional, Mus musculus.
Data set [6] can be described thus: Antiepileptic activity in male CF1 mice 4 hr after administration measured in maximum electroshock seizure(MES) test at a dose of 100 mg/kg (no. of animals treated /protected); activity value is 0/3. The format is functional, Mus musculus.
Data set [7] is described as follows: Antiepileptic activity in male CF1 mice 30 min after administration measured in maximum electroshock seizure(MES) test at a dose of 100 mg/kg (no. of animals treated /protected); activity value is 1/3. The format is functional, Mus musculus.
The nature of data set [8]: Antiepileptic activity in male CF1 mice 30 min after administration measured in maximum electroshock seizure(MES) test at a dose of 300 mg/kg (no. of animals treated /protected); activity value is 1/1. The format is functional, Mus musculus.
Data set [9] can be described thus: Antiepileptic activity in male CF1 mice 30 min after administration measured in neurological toxicity (Tox) test at a dose of 100 mg/kg (no. of animals treated /protected); activity value is 0/8. The format is functional, Mus musculus.
A short description of data set [10]: Dose showing neurotoxicity in 50% of the at the time of peak neurotoxic effect in CF1 MICE after ip administration. The format is toxicity, organism-based. To be noted: CF1, mouse, in vivo. The method, boiled down: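 CF1 male mice (ca. 24–34 g), dosed ip in 0.5% methylcellulose suspension. Neurotoxicity measured by the rotorod test at the time of peak neurotoxic effect. TD50 and confidence limits by the Litchfield-Wilcoxon method.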

The nature of data set [11]: Time of peak anticonvulsant effect in CF1 MICE after ip administration. The data set is classed as functional, Mus musculus. In outline:
(§2)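 Male CF1 mice (ca. 24–34 g), compound in 0.5% methylcellulose suspension given ip or po; time (h) at which MES protection (against tonic hind limb extension) peaked was recorded and used for ED50 determination.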

Data set [12] is described as follows: Time of peak anticonvulsant effect in CF1 MICE after po administration. The data set is classed as functional, Mus musculus. In outline: as §2
The nature of data set [13]: Time of peak neurotoxic effect in CF1 MICE after ip administration. The data set is classed as ADME, organism-based. The conditions noted are these: mouse, in vivo. The method, boiled down: (§3)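 Male CF1 mice (ca. 24–34 g), compound ip in 0.5% methylcellulose suspension; neurological deficit assessed by rotorod test, time (h) of peak neurotoxic effect recorded for TD50 determination.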

A short description of data set [14]: Antiepileptic activity in male CF1 mice 4 hr after administration measured in maximum electroshock seizure(MES) test at a dose of 300 mg/kg (no. of animals treated /protected); activity value is 1/1. The format is functional, Mus musculus.
The nature of data set [15]: Antiepileptic activity in male CF1 mice 4 hr after administration measured in neurological toxicity (Tox) test at a dose of 100 mg/kg (no. of animals treated /protected); activity value is 0/4. The data set is classed as functional, Mus musculus.
The nature of data set [16]: Antiepileptic activity in male CF1 mice 4 hr after administration measured in neurological toxicity (Tox) test at a dose of 300 mg/kg (no. of animals treated /protected); activity value is 0/2. The format is functional, Mus musculus.
The nature of data set [17]: Antiepileptic activity in male CF1 mice 4 hr after administration measured in subcutaneous pentylenetetrazole (scMet) test at a dose of 100 mg/kg; activity value is 0/1. The data set is classed as functional, Mus musculus.
A short description of data set [18]: Antiepileptic activity in male CF1 mice 4 hr after administration measured in subcutaneous pentylenetetrazole (scMet) test at a dose of 300 mg/kg (no. of animals treated /protected); activity value is 0/1. The format is functional, Mus musculus.
Data set [19] can be described thus: Dose at which anticonvulsant activity was observed in mice. The format is functional, Mus musculus.
A short description of data set [20]: Antiepileptic activity in male CF1 mice 30 min after administration measured in neurological toxicity (Tox) test at a dose of 300 mg/kg (no. of animals treated /protected); activity value is 1/4. The data set is classed as functional, Mus musculus.
The nature of data set [21]: Protective index was measured as TD50/MES ED50 in mice on ip administration. The data set is classed as ADME, organism-based. The conditions noted are these: mouse, in vivo, read-out: PI. In outline: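 Male CF1 mice (ca. 24–34 g), compound given ip as 0.5% methylcellulose suspension. MES ED50 = dose protecting 50% from tonic hind limb extension; TD50 = median neurotoxic dose by rotorod; both at time of peak effect, with confidence limits by Litchfield and Wilcoxon. PI = TD50/MES ED50.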

A short description of data set [22]: Antiepileptic activity in male CF1 mice 30 min after administration measured in neurological toxicity (Tox) test at a dose of 30 mg/kg (no. of animals treated /protected); activity value is 0/4. The format is functional, Mus musculus.
Data set [23] is described as follows: Antiepileptic activity in male CF1 mice 30 min after administration measured in subcutaneous pentylenetetrazole (scMet) test at a dose of 30 mg/kg (no. of animals treated /protected); activity value is 1/1. The format is functional, Mus musculus.
Data set [24] in a line: Antiepileptic activity in male CF1 mice 4 hr after administration measured in maximum electroshock seizure(MES) test at a dose of 300 mg/kg (no. of animals treated /protected); activity value is 0/1. The format is functional, Mus musculus.
Data set [25] is described as follows: Antiepileptic activity in male CF1 mice 30 min after administration measured in maximum electroshock seizure(MES) test at a dose of 30 mg/kg (no. of animals treated /protected); activity value is 0/1. The format is functional, Mus musculus.
The nature of data set [26]: Antiepileptic activity in male CF1 mice 4 hr after administration measured in maximum electroshock seizure(MES) test at a dose of 30 mg/kg (no. of animals treated /protected); activity value is 0/1. The data set is classed as functional, Mus musculus.
Data set [27] can be described thus: Antiepileptic activity in male CF1 mice 4 hr after administration measured in neurological toxicity (Tox) test at a dose of 30 mg/kg (no. of animals treated /protected); activity value is 0/2. The data set is classed as functional, Mus musculus.
The nature of data set [28]: Antiepileptic activity in male CF1 mice 4 hr after administration measured in subcutaneous pentylenetetrazole (scMet) test at a dose of 30 mg/kg; activity value is 0/1. The format is functional, Mus musculus.
Data set [29] can be described thus: Antiepileptic activity in male CF1 mice 30 min after administration measured in neurological toxicity (Tox) test at a dose of 300 mg/kg (no. of animals treated /protected); activity value is 2/4. The format is functional, Mus musculus.
A short description of data set [30]: Time of peak anticonvulsant effect in CF1 mice. The format is functional, Mus musculus. In outline: as §2
Data set [31] in a line: Time of peak neurotoxic effect in CF1 mice. The data set is classed as ADME. To be noted: mouse, in vivo. The method, boiled down: as §3
Data set [32] has as its system Rattus norvegicus. Nature of the data set: Average seizure score for the rat cornea 0.5 hr after intraperitoneal administration of 150 mg/Kg of compound. The format is functional. In outline: (§4)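 Sprague-Dawley rats (85–95 g initial) were kindled with 4 s, 8 mA corneal stimulations (butacaine anesthesia) to 10 consecutive stage 5 seizures. After a vehicle shock and a 2-day shock-free period, test drug was given ip or po and a single shock applied at time of peak effect. Seizures were scored on a modified Racine 0–5 scale. ED50 is the dose reducing severity by 50% (Litchfield–Wilcoxon).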

Data set [33] concerns Rattus norvegicus. The data set is described as follows: Average seizure score for the rat cornea 0.5 hr after intraperitoneal administration of 200 mg/Kg of compound. The data set is classed as functional. The method, boiled down: as §4
Data set [34] deals with Rattus norvegicus. Nature of the data set: Average seizure score for the rat cornea 0.5 hr after intraperitoneal administration of 0 mg/Kg of compound. The data set is classed as functional. The method, boiled down:
(§5)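 Sprague-Dawley rats (85–95 g initial weight) kindled by corneal stimulation (4 s, 8 mA) twice daily for 5 to 6 days, then once daily until 10 consecutive stage 5 seizures. Butacaine sulfate 1% applied to the cornea as a topical anaesthetic. After a vehicle shock and a 2-day shock-free period, drug given ip, then a single shock at the time of peak effect. Scored on the modified Racine scale (0–5).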

For data set [35], the system named is Rattus norvegicus. Nature of the data set: Average seizure score for the rat cornea 0.5 hr after intraperitoneal administration of 100 mg/Kg of compound. The data set is classed as functional. The method, boiled down: as §4
Data set [36] concerns Rattus norvegicus. The data set is described as follows: Average seizure score for the rat cornea 0.5 hr after intraperitoneal administration of 250 mg/Kg of compound. The data set is classed as functional. The method, boiled down:
as §4

Data set [37] concerns Rattus norvegicus. Nature of the data set: Dose reducing the seizure severity in rat cornea 0.5 hr after peroral administration. The format is functional. To be noted: po. The method, boiled down:
as §4

Data set [38] relates to Rattus norvegicus. Nature of the data set: Dose reducing the seizure severity in rat cornea 1 hr after peroral administration. The data set is classed as ADME, organism-based. The conditions noted are these: po. In outline:
as §4

Data set [39] has as its system Rattus norvegicus. The data set is described as follows: Intraperitoneal dose (0 mg/Kg) reducing rat corneal kindling 0.5 hr after administration. The data set is classed as functional. The method, boiled down: as §5
Data set [40] has as its system Rattus norvegicus. Nature of the data set: Intraperitoneal dose (100 mg/Kg) reducing rat corneal kindling 0.5 hr after administration. The format is functional. The method, boiled down:
as §4

Data set [41] concerns Rattus norvegicus. The data set is described as follows: Intraperitoneal dose (150 mg/Kg) reducing rat corneal kindling 0.5 hr after administration. The format is functional. In outline:
as §4

Data set [42] concerns Rattus norvegicus. Nature of the data set: Intraperitoneal dose (200 mg/Kg) reducing rat corneal kindling 0.5 hr after administration. The format is functional. In outline: as §4
Data set [43] has as its system Rattus norvegicus. The data set is described as follows: Intraperitoneal dose (250 mg/Kg) reducing rat corneal kindling 0.5 hr after administration. The format is functional. In outline:
as §4

Regarding `CC1(C)CC(O)=C/C(=N\Cc2ccccc2)C1`, the Dose in [1] is 20 mg/kg; in data set [19], greater than 100 mg/kg. For the same compound, the median effective dose (ED50) (in general, the dose that gives a 50% effect, or the effect in half of the subjects) in [2] stood at 53 mg/kg; in data set [3] it was 211 mg/kg. The Activity came to 0 in [4]; 0 in data set [5]; 0 in data set [6]; 1 in data set [7]; 1 in data set [8]; 0 in [9]. Besides, the Activity in data set [14] is listed as 1; in [15], 0; in data set [16], 0; in data set [17] it was 0; in data set [18] it was 0; in data set [20] it was 1. For the same compound, in data set [10], the TD50 – broadly, the 50% point of the dose-response relation for the toxic effect studied – was 148 mg/kg. Also, the values for the TPE in [11], in data set [12] and in [13] were 0.5, 0.5 and 0.25, respectively. For the same compound, the selectivity ratio in [21] worked out at 2.8.

For `COC(=O)C1C(=O)C=C(Nc2ccc(C)cc2)CC1C` (configuration not stated), the Activity in data set [22] is 0; in data set [4] it was 0; in [23], 1; in data set [24], 0; in data set [8] it was 1; in data set [25], 0. Further, the Activity in data set [26] amounted to 0; in [16], 0; in data set [27], 0; in data set [18] it was 0; in data set [28], 0; in data set [29], 2. In addition, the Dose entry in data set [19] was “<=100 mg kg-1”.

`CCCC(CCC)C(=O)O` [VALPROIC ACID]: in data set [1], the Dose was found to be 132 mg/kg. Also, the ED50 in [2] was determined as 248 mg/kg; in [37], 96 mg/kg; in data set [38] it was 117 mg/kg. The TPE in [11] amounted to 0.5; in [30] it was 0.25; in data set [13] it was 0.5; in data set [31] it was 0.25. In addition, the Average seizure score in data set [32] stood at 1.2; in data set [33], 0.1; in data set [34], 5; in data set [35], 2.6; in [36] it was 0.5. Further, the Reduction was 0% in data set [39]; 49% in data set [40]; 76% in data set [41]; 98% in data set [42]; 90% in data set [43].
